IMP-1 inhibitor: inhibitors of Pseudomonas aeruginosa IMP-1 metallo-beta-lactamase | inhibition, % at 5.6 µM | purified IMP-1, nitrocefin hydrolysis, epi-absorbance fluorescence | AID 1556 | 290,000 compounds, 0.45% hits;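 active = inhibition above the mean plus 3 SD of all compounds in the same screening run, cut at about 4.5% in these data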;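 also: 0% = IMP-1 with DMSO and 100% = DMSO wells lacking enzyme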
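System: Purified recombinant IMP-1 metallo-beta-lactamase enzyme | Measured by: Fluorescence quenching readout, ex 480/em 530 nm | Replication: Singlicate | Incubation: 15 min preincubation plus 25 min reaction at 25 °C | Evaluation: Percent inhibition from optical density relative to buffer-blank wells | Benchmarks: DMSO with and without IMP-1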
VIM-2 inhibitor: inhibitors of Pseudomonas aeruginosa VIM-2 metallo-beta-lactamase; purified VIM-2, nitrocefin hydrolysis, epi-absorbance fluorescence; inhibition, % at 5.6 µM; 290,000 compounds, 0.89% hits;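 active = inhibition above the mean of all tested compounds plus 3 SD, cutoff set per screening run, cut at about 7.5% in these data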;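 also: red hydrolysis product quenches plate fluorescence so inhibitors raise well fluorescence; 0% = enzyme with DMSO and 100% = DMSO without enzyme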
eIF4H inh: inhibitors of RNA binding by human eIF4H; Q15056; eIF4H fluorescence polarization binding assay; inhibition, % at 35 µM; 290,000 compounds, 0.94% hits; AID 2012;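 also: calls also rest on retests at 20 µM and on dose response follow-up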
MLLE-PAM2 inh: blocks PAM2 peptide binding to the PABP1 MLLE domain; GST-MLLE / FITC-PAM2 fluorescence polarization; 360,000 compounds, 0.36% hits; AID 588489; P11940; inhibition, % at 20 µM; in the data active = inhibition above about 35%, passing the limit was not always enough;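 also: plate controls were DMSO wells with GST-MLLE for no effect and wells lacking GST-MLLE protein for full effect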
Target sequence (P11940 whole entry, looked up, the tested form may be a part): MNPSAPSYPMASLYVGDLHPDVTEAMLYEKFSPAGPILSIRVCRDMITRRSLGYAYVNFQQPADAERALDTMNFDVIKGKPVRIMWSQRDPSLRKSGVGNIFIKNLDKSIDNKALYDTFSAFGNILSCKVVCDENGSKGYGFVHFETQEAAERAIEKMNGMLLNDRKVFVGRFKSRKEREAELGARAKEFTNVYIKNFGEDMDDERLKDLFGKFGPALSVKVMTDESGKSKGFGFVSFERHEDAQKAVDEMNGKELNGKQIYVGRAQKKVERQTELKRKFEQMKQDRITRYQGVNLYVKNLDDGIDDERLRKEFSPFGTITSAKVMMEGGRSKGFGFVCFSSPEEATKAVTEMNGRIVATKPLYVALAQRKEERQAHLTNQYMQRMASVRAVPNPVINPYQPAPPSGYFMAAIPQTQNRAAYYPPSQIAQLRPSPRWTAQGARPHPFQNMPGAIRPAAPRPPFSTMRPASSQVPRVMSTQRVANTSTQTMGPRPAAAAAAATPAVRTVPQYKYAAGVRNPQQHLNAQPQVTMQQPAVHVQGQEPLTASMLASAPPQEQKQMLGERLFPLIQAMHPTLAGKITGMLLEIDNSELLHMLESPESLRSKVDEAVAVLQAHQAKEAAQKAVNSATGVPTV
PABP FP inh: PABP-poly(A) binding inhibition | calls only at 35 µM | PABP-poly(A) RNA binding, fluorescence polarization | P11940 | 290,000 compounds, 1% hits;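 also: calls also rest on retests at 20 µM and on dose response follow-up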
* marks the source's active call; other numbers are inactive results; i = inactive; u = inconclusive; x = no result shown; + = active, no number. Hits are enriched below; roughly 2.2% of the tested compounds scored in any of these assays. Unless noted, no rule for the calls is given here.

SMILES	IMP-1 inhibitor	VIM-2 inhibitor	eIF4H inh	MLLE-PAM2 inh	PABP FP inh
Cc1cc(Br)ccc1S(=O)(=O)n1ccnc1C	-4.2	-2.7	-10.0	-1.2	i
Cc1cc2cc(CNC(=O)c3ccc(S(=O)(=O)N4CCCCC4)cc3)ccc2n1C	-3.4	-4.2	-19.6	48.9*	i
COc1ccc(-c2ccnc3nc(-n4cccc4)nn23)cc1	-1.5	-2.0	-8.8	-10.1	i
C#CCOCCOCCOCCNc1nc(OC)nc(N2CCN(C(=O)[C@H](CCCCN)n3cc(C(N)CO)nn3)CC2)n1 (stereo partly drawn)	x	x	60.0*	x	+
Cc1cc(NS(=O)(=O)c2ccc(NC(=O)c3ccc(Br)o3)cc2)nc(C)n1	-3.1	-1.2	4.7	19.3	i
CC(=O)C1=C(C)NC(SCC(=O)c2cc(Cl)ccc2Cl)=C(C#N)C1c1ccco1 (stereo not drawn)	-4.4	-0.5	0.2	-24.6	i
O=C(NCCNc1ccc2ccccc2c1)c1cccn2c(=O)c3sccc3nc12	-3.0	8.1*	-3.8	x	i
N#C/C(=N/Nc1ccc(OC(F)(F)F)cc1)C(N)=S	0.2	-4.0	-7.3	41.2*	i
COc1cnc(-c2cccc(C(F)(F)F)c2)[nH]c1=O	-0.6	-1.3	5.0	-6.9	i
Cc1ccc(N2CC(C(=O)Nc3cc(C)on3)CC2=O)cc1 (stereo not drawn)	0.1	1.4	7.3	1.6	i
S=c1[nH]nc(-c2ccc(Cl)cc2Cl)n1-c1ccc2c(c1)OCCO2	-5.1	9.2*	5.0	-33.3	i
Nc1nonc1C(=O)NCCN=Cc1ccccc1O	-0.5	-3.5	0.1	-7.0	i
N#C/C(=C/c1ccc(OCc2ccc(C(=O)O)cc2)cc1)C(=O)Nc1ccccc1	-2.6	-1.1	20.8	-129.6	+
CCCCCCc1cc2cc(S(=O)(=O)c3ccc(F)c(Cl)c3)c(=O)oc2cc1O	-3.3	-2.5	2.9	14.3	i
Nn1c(SCc2ccccc2F)nnc1-c1ccccn1	-2.0	-1.4	4.1*	-7.5	+
CCc1nc(NCc2cccnc2)c2oc3ccccc3c2n1	-3.0	11.5*	-7.8	-8.6	i
CCc1nc2ccc(C(=O)NCCCN3CCCC3=O)cn2c1N(C)C(=O)Nc1ccccc1OC	x	x	x	-16.1	x
O=C(/C=C/c1cc([N+](=O)[O-])ccc1OC(F)F)Nc1cccc(OC(F)F)c1	-2.5	-1.9	-11.9	20.3	i
Cc1ccc(S(=O)(=O)N2CCN(c3ccccc3)CC2)s1	x	x	x	5.0	x
Cc1ccc(N2C(=O)c3cccc(Oc4ccc(Cl)cc4)c3C2=O)c(C)c1	-1.9	-2.7	2.0	-5.6	i
CC(=O)NC1(C(F)(F)F)N=C2SCCN2C1=O (stereo not drawn)	-1.7	-2.4	0.7	28.0	i
CC1(C(=O)N2CCCCC2)CCN1C(=O)C1(c2ccccc2)CC1 (stereo not drawn)	x	x	x	-6.5	x
Cc1cc(NC(=O)C(C)SCC(=O)Nc2ccc(Br)cc2Br)no1 (stereo not drawn)	x	x	x	10.3	x
COC(=O)CSc1nnc(-c2ccco2)n1-c1ccc(C)cc1	6.0*	0.4	0.8	-27.6	i
COc1ccc(-c2nnc(-c3ccc(N(C)C)cc3)o2)cc1	-4.3	-2.7	-2.9	-6.1	i
SMILES	IMP-1 inhibitor	VIM-2 inhibitor	eIF4H inh	MLLE-PAM2 inh	PABP FP inh
CSCCOC(=O)c1[nH]c2c(c1C)C(=O)CC(c1ccco1)C2 (stereo not drawn)	-0.8	-1.3	90.2	-7.7	i
COC(=O)/C=C1\SC(=NC(=O)c2ccc(C)cc2)NC1=O	-6.3	-0.9	32.1	40.1*	i
Cc1c(CCC(=O)NCCCn2ccnc2)c(=O)oc2c(C)c3oc4c(c3cc12)CCCC4	-3.2	9.6*	7.0	1.0	i
Cc1nnc2c3ccccc3c(-c3cccc4ccccc34)nn12	-4.7	2.4	1.4	6.1	i
Clc1ccc(-c2nnc(CNC3CC3)o2)cc1	-4.0	-1.9	-8.6	-1.9	i
COc1nnc(-c2ccccc2)s1	-2.2	-0.6	-4.7	38.8*	i
CC(C)c1ccc(N(C(=O)c2ccc3c(c2)OCO3)C2C=CS(=O)(=O)C2)cc1 (stereo not drawn)	-5.1	-1.6	5.2	2.4	i
COc1ccc(NC(=S)N=Nc2c(O)[nH]c3ccccc23)cc1	-2.1	-2.1	14.0	40.7*	i
NC(=O)C1=C[C@H](c2ccc(C(F)(F)F)cc2)C[C@H](OCc2ccc(CO)cc2)O1	-0.6	1.0	u	18.3	+

Source: PubChem BioAssay
